Converted amounts (≈) assume the structure as drawn.
How the values were obtained:
Assay type in all cases: functional
[1] = system: Mycobacterium tuberculosis; experiment: Antimycobacterial activity against Mycobacterium tuberculosis H37Rv ATCC 27294 incubated for 7 days by microplate Alamar Blue assay; conditions: H37Rv ATCC 27294, 168 h
Procedure, shortened: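 Fluorescence read-out. MIC is the lowest concentration that reduces fluorescence by at least 90% relative to the mean of replicate bacterium-only controls. Isoniazid and rifampicin were included as reference drugs.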

Escherichia coli [2] = experiment: Antibacterial activity against Escherichia coli ATCC 25922 after 18 to 24 hrs by two-fold serial dilution method
Procedure, shortened: (§1)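 Twofold serial dilution in agar media against Gram-positive and Gram-negative strains. Plates incubated at 35 °C for 18–24 h. MIC read as the lowest compound concentration giving complete inhibition of bacterial growth.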

Escherichia coli [3] = experiment: Antibacterial activity against extended-spectrum beta-lactamase producing Escherichia coli 14-1 after 18 to 24 hrs by two-fold serial dilution method; procedure, shortened: as §1
Escherichia coli [4] = experiment: Antibacterial activity against extended-spectrum beta-lactamase producing Escherichia coli 14-2 after 18 to 24 hrs by two-fold serial dilution method; procedure, shortened: as §1
Escherichia coli [5] = experiment: Antibacterial activity against Escherichia coli 14-1 after 18 to 24 hrs by two-fold serial dilution method; procedure, shortened: as §1
Escherichia coli [6] = experiment: Antibacterial activity against Escherichia coli 14-2 after 18 to 24 hrs by two-fold serial dilution method; procedure, shortened: as §1
Klebsiella pneumoniae [7] = experiment: Antibacterial activity against extended-spectrum beta-lactamase producing Klebsiella pneumoniae 14-17 after 18 to 24 hrs by two-fold serial dilution method; procedure, shortened: as §1
Klebsiella pneumoniae [8] = experiment: Antibacterial activity against extended-spectrum beta-lactamase producing Klebsiella pneumoniae 14-18 after 18 to 24 hrs by two-fold serial dilution method; procedure, shortened: as §1
Klebsiella pneumoniae [9] = experiment: Antibacterial activity against extended-spectrum beta-lactamase producing Klebsiella pneumoniae 14-19 after 18 to 24 hrs by two-fold serial dilution method; procedure, shortened: as §1
Klebsiella pneumoniae [10] = experiment: Antibacterial activity against Klebsiella pneumoniae 14-1 after 18 to 24 hrs by two-fold serial dilution method; procedure, shortened: as §1
Klebsiella pneumoniae [11] = experiment: Antibacterial activity against Klebsiella pneumoniae 14-2 after 18 to 24 hrs by two-fold serial dilution method; procedure, shortened: as §1
Klebsiella pneumoniae [12] = experiment: Antibacterial activity against Klebsiella pneumoniae 14-3 after 18 to 24 hrs by two-fold serial dilution method; procedure, shortened: as §1
Klebsiella pneumoniae [13] = experiment: Antibacterial activity against Klebsiella pneumoniae 14-4 after 18 to 24 hrs by two-fold serial dilution method; procedure, shortened: as §1
Pseudomonas aeruginosa [14] = experiment: Antibacterial activity against Pseudomonas aeruginosa ATCC 27853 after 18 to 24 hrs by two-fold serial dilution method; procedure, shortened: as §1
Pseudomonas aeruginosa [15] = experiment: Antibacterial activity against Pseudomonas aeruginosa 14-9 after 18 to 24 hrs by two-fold serial dilution method; procedure, shortened: as §1
Pseudomonas aeruginosa [16] = experiment: Antibacterial activity against Pseudomonas aeruginosa 14-14 after 18 to 24 hrs by two-fold serial dilution method; procedure, shortened: as §1
Pseudomonas aeruginosa [17] = experiment: Antibacterial activity against Pseudomonas aeruginosa 14-15 after 18 to 24 hrs by two-fold serial dilution method; procedure, shortened: as §1
Pseudomonas aeruginosa [18] = experiment: Antibacterial activity against Pseudomonas aeruginosa 14-16 after 18 to 24 hrs by two-fold serial dilution method; procedure, shortened: as §1
Staphylococcus aureus [19] = experiment: Antibacterial activity against Staphylococcus aureus CMCC 26003 after 18 to 24 hrs by two-fold serial dilution method; procedure, shortened: as §1
Staphylococcus aureus [20] = experiment: Antibacterial activity against methicillin-sensitive Staphylococcus aureus 14-1 after 18 to 24 hrs by two-fold serial dilution method; procedure, shortened: as §1
Staphylococcus aureus [21] = experiment: Antibacterial activity against methicillin-sensitive Staphylococcus aureus 14-3 after 18 to 24 hrs by two-fold serial dilution method; procedure, shortened: as §1
Staphylococcus aureus [22] = experiment: Antibacterial activity against methicillin-sensitive Staphylococcus aureus 14-4 after 18 to 24 hrs by two-fold serial dilution method; procedure, shortened: as §1
Staphylococcus aureus [23] = experiment: Antibacterial activity against methicillin-resistant Staphylococcus aureus 14-4 after 18 to 24 hrs by two-fold serial dilution method
Procedure, shortened: (§2)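 Agar media, standard twofold serial dilution. MIC is the lowest concentration giving complete inhibition of bacterial growth after incubation at 35 °C for 18–24 h. Ciprofloxacin and levofloxacin were run as comparators.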

Staphylococcus aureus [24] = experiment: Antibacterial activity against methicillin-resistant Staphylococcus aureus 14-5 after 18 to 24 hrs by two-fold serial dilution method; procedure, shortened: as §2
[25] = system: Staphylococcus epidermidis; experiment: Antibacterial activity against methicillin-sensitive Staphylococcus epidermidis 14-2 after 18 to 24 hrs by two-fold serial dilution method; procedure, shortened: as §1
[26] = system: Staphylococcus epidermidis; experiment: Antibacterial activity against methicillin-resistant Staphylococcus epidermidis 14-21 after 18 to 24 hrs by two-fold serial dilution method; procedure, shortened: as §2
[27] = system: Staphylococcus epidermidis; experiment: Antibacterial activity against methicillin-resistant Staphylococcus epidermidis 14-22 after 18 to 24 hrs by two-fold serial dilution method; procedure, shortened: as §2
[28] = system: Staphylococcus epidermidis; experiment: Antibacterial activity against methicillin-resistant Staphylococcus epidermidis 14-37 after 18 to 24 hrs by two-fold serial dilution method; procedure, shortened: as §2
[29] = system: Staphylococcus epidermidis; experiment: Antibacterial activity against methicillin-resistant Staphylococcus epidermidis 14-39 after 18 to 24 hrs by two-fold serial dilution method; procedure, shortened: as §2
Streptococcus pneumoniae = experiment: Antibacterial activity against methicillin-resistant Streptococcus pneumoniae ATCC 19615 after 18 to 24 hrs by two-fold serial dilution method; procedure, shortened: as §2
Enterococcus faecium [30] = experiment: Antibacterial activity against Enterococcus faecium 14-2 after 18 to 24 hrs by two-fold serial dilution method; procedure, shortened: as §1
Enterococcus faecium [31] = experiment: Antibacterial activity against Enterococcus faecium 14-5 after 18 to 24 hrs by two-fold serial dilution method; procedure, shortened: as §1
Enterococcus faecium [32] = experiment: Antibacterial activity against Enterococcus faecium 14-6 after 18 to 24 hrs by two-fold serial dilution method; procedure, shortened: as §1
Enterococcus faecalis [33] = experiment: Antibacterial activity against Enterococcus faecalis 14-1 after 18 to 24 hrs by two-fold serial dilution method; procedure, shortened: as §1
Enterococcus faecalis [34] = experiment: Antibacterial activity against Enterococcus faecalis 14-2 after 18 to 24 hrs by two-fold serial dilution method; procedure, shortened: as §1

For `Nc1nc(-n2cc(C(=O)O)c(=O)c3cc(F)c(N4C/C(=N/OCc5ccccc5)C(CNC5CC5)C4)nc32)c(F)cc1F` (stereo not given), the MIC90 [1] was over 32 µg/mL, the MIC (Escherichia coli [2]) was 8 µg/mL (≈ 13.5 µM) and the MIC (Escherichia coli [3]) was 64 µg/mL (≈ 108 µM). The MIC (Escherichia coli [4]) was over 128 µg/mL, the MIC (Escherichia coli [5]) was over 128 µg/mL and the MIC (Escherichia coli [6]) was over 128 µg/mL. For the same compound, the MIC (Klebsiella pneumoniae [7]) was 128 µg/mL (≈ 216 µM), the MIC (Klebsiella pneumoniae [8]) was over 128 µg/mL and the MIC (Klebsiella pneumoniae [9]) was 128 µg/mL (≈ 216 µM). The MIC (Klebsiella pneumoniae [10]) was 64 µg/mL (≈ 108 µM), the MIC (Klebsiella pneumoniae [11]) was 128 µg/mL (≈ 216 µM) and the MIC (Klebsiella pneumoniae [12]) was over 128 µg/mL. The MIC (Klebsiella pneumoniae [13]) was over 128 µg/mL, the MIC (Pseudomonas aeruginosa [14]) was 128 µg/mL (≈ 216 µM) and the MIC (Pseudomonas aeruginosa [15]) was 128 µg/mL (≈ 216 µM). The MIC (Pseudomonas aeruginosa [16]) was 128 µg/mL (≈ 216 µM), the MIC (Pseudomonas aeruginosa [17]) was 128 µg/mL (≈ 216 µM) and the MIC (Pseudomonas aeruginosa [18]) was 128 µg/mL (≈ 216 µM). For the same compound, the MIC (Staphylococcus aureus [19]) was 0.015 µg/mL (≈ 0.0253 µM), the MIC (Staphylococcus aureus [20]) was 16 µg/mL (≈ 27 µM) and the MIC (Staphylococcus aureus [21]) was 32 µg/mL (≈ 53.9 µM). The MIC (Staphylococcus aureus [22]) was 32 µg/mL (≈ 53.9 µM), the MIC (Staphylococcus aureus [23]) was 64 µg/mL (≈ 108 µM) and the MIC (Staphylococcus aureus [24]) was 8 µg/mL (≈ 13.5 µM). For the same compound, the MIC [25] was 128 µg/mL (≈ 216 µM), the MIC [26] was 64 µg/mL (≈ 108 µM) and the MIC [27] was 128 µg/mL (≈ 216 µM). The MIC [28] was 128 µg/mL (≈ 216 µM), the MIC [29] was 64 µg/mL (≈ 108 µM) and the MIC (Streptococcus pneumoniae) was 16 µg/mL (≈ 27 µM). For the same compound, the MIC (Enterococcus faecium [30]) was 64 µg/mL (≈ 108 µM), the MIC (Enterococcus faecium [31]) was 64 µg/mL (≈ 108 µM) and the MIC (Enterococcus faecium [32]) was 128 µg/mL (≈ 216 µM). It also gave an MIC (Enterococcus faecalis [33]) of 64 µg/mL (≈ 108 µM) and an MIC (Enterococcus faecalis [34]) of 8 µg/mL (≈ 13.5 µM).

Reference: ChEMBL document CHEMBL3734675, “Synthesis, antimycobacterial and antibacterial activity of fluoroquinolone derivatives containing an 3-alkoxyimino-4-(cyclopropylanimo)methylpyrrolidine moiety” (2015)
